Our source for the MIC90, alphaKi and MIC values is ChEMBL document CHEMBL4219150, “Fragment-Based Approach to Targeting Inosine-5'-monophosphate Dehydrogenase (IMPDH) from Mycobacterium tuberculosis” (J Med Chem, 2018).

The test system of experiment [1] is Mycobacterium tuberculosis. Kind of experiment: Antibacterial activity against Mycobacterium tuberculosis H37Rv assessed as inhibition of bacterial growth after 7 days by alamar blue fluorescence-based broth microdilution assay. In kind it is functional. Particulars: 168 h. An outline of the steps: (§1)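 Mtb H37Rv grown to mid-exponential phase in Middlebrook 7H9 with OADC, 0.2% glycerol, 0.05% Tween-80. Compounds in DMSO (1%) tested at 8 concentrations; rifampin and isoniazid as positive controls. ~10^5 bacteria per well, 37°C for 7 d, then Alamar Blue for a further 24 h at 37°C. Fluorescence read at ex 544/em 590 nm. Data normalised to min/max inhibition controls; MIC90 taken from the dose-response curve.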

The target of experiment [2] is Inosine-5'-monophosphate dehydrogenase (Mycobacterium tuberculosis (strain ATCC 25618 / H37Rv)) (UniProt P9WKI7). Description: Uncompetitive inhibition of Mycobacterium tuberculosis H37Rv IMPDH assessed as reduction in NADH production preincubated for 5 mins followed by substrate IMP addition at increasing concentration measured for 32 mins in presence of a constant concentration of NAD+ by Lineweaver-Burk plot analysis.
Sequence of Inosine-5'-monophosphate dehydrogenase (Mycobacterium tuberculosis (strain ATCC 25618 / H37Rv)) (P9WKI7 whole entry): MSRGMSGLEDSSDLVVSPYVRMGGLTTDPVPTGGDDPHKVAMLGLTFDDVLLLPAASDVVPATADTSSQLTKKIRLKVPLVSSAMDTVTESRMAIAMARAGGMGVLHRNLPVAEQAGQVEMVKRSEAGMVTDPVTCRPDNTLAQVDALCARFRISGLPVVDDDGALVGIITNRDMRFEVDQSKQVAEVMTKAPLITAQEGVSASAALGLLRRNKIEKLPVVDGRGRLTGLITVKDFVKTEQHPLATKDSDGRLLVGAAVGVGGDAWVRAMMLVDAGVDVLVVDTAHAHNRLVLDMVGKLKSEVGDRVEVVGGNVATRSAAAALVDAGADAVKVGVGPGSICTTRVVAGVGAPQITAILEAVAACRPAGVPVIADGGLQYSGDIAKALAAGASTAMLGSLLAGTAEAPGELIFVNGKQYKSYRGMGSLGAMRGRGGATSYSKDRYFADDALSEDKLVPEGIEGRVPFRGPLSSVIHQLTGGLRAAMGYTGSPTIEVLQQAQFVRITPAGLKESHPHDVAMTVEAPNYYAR

The test system of experiment [3] is Mycobacterium tuberculosis. Kind of experiment: Antibacterial activity against Mycobacterium tuberculosis after 7 days by Alamar Blue assay. It counts as functional. Particulars: 168 h. In short, it runs like this: as §1
A general note: The colour change of resazurin is a common sign of viable cells or microbes.

Experiment [4] relates to Mycobacterium tuberculosis. Description: Antibacterial activity against Mycobacterium tuberculosis ATCC 27294 after 7 days by broth microdilution method. In kind it is functional. Particulars: ATCC 27294, 168 h. A general note: Dilution methods test growth across graded concentrations, often in twofold steps.
Experiment [5] deals with Mycobacterium tuberculosis. Description: Antibacterial activity against Mycobacterium tuberculosis. In kind it is functional. In short, it runs like this: as §1

In brackets after ≈: the same amount, converted by molar mass.

Consider `CC(Oc1ccc(-c2cn(C)cn2)cc1)C(=O)Nc1nc(-c2ccccc2)c[nH]1` (stereo not given), for which the MIC90 in experiment [1] was at least 50 µM.

In the case of `C[C@H](Oc1ccc(-c2cn(C)cn2)cc1)C(=O)Nc1nc(-c2ccc(Br)cc2)c[nH]1`, the MIC90 in experiment [1] was at least 50 µM. Same read-out and setting: for `CC(Oc1ccc(-c2cn(C)cn2)cc1)C(=O)Nc1nc(-c2ccc(Br)cc2)co1` (stereo not given) the value was at least 50 µM; for `CC(Oc1ccc(-c2cn(C)cn2)cc1)C(=O)Nc1nc(-c2ccc(N3CCOCC3)cc2)c[nH]1` (stereo not given), at least 50 µM. Take `COc1ccc(OC(C)C(=O)Nc2ccc(I)cc2)cc1` (stereo not given): in experiment [2], the alphaKi came to 0.603 µM. This compound also displayed an MIC in experiment [3] of 12.5 µM (≈ 4.97 µg/mL).

`C=C(C)c1cccc(C(C)(C)NC(=O)Nc2ccc(Cl)c(C(=O)N(C)C)c2)c1` had an MIC in experiment [4] of 5 µM (≈ 2 µg/mL).

As for `COc1c(C)c2c(c(O)c1C/C=C(\C)Cn1cc(COC[C@H]3O[C@@H](n4cnc5c(N)ncnc54)[C@H](O)[C@@H]3O)nn1)C(=O)OC2`, the lowest concentration to inhibit growth in experiment [4] (MIC) was 100 µM (≈ 60.9 µg/mL). In the case of `O=C(C1CCCCC1)N1CCN(S(=O)(=O)c2ccc3cnccc3c2)CC1`, the MIC in experiment [5] is 1.9 µM (≈ 0.736 µg/mL). Turning to `CC(Oc1ccc(-c2cn(C)cn2)cc1)C(=O)Nc1nc(-c2ccc(Br)cc2)c[nH]1` (stereo not given), in experiment [1], the MIC90 is at least 50 µM. Same read-out and setting: for `CC(Oc1ccc(-c2cn(C)cn2)cc1)C(=O)Nc1nc(-c2ccc(I)cc2)c[nH]1` (stereo not given) the value was at least 50 µM.

Turning to `Cc1n[nH]c(C)c1S(=O)(=O)Nc1ccc2c[nH]nc2c1`, the MIC in experiment [5] came out at 2 µM (≈ 0.583 µg/mL). Take `CC(Oc1ccc(-c2cn(C)cn2)cc1)C(=O)Nc1ccc(I)cc1` (stereo not given): in experiment [1], the MIC90 is at least 50 µM. Same read-out and setting: for `COc1ccc(-c2c[nH]c(NC(=O)C(C)Oc3ccc(-c4cn(C)cn4)cc3)n2)cc1` (stereo not given) the value was at least 50 µM; for `CC(Oc1ccc(-c2cn(C)cn2)cc1)C(=O)Nc1ccccc1` (stereo not given), at least 50 µM.

The MIC90 is an inhibitory concentration at the 90% level, which refers to growth in some studies and to a panel of isolates in others. In general, MIC refers to the lowest concentration found to suppress growth.
